Laboratory results as given in ChEMBL document CHEMBL1268841, “Synthesis and antifungal activity of benzofuran-5-ols” (2010).
Values after ≈ are worked out from the molar mass of the structure shown.

Assays:
Type in all cases: functional
Aspergillus flavus = test: Antifungal activity against Aspergillus flavus KCCM 11899 after 2 days; conditions: KCCM 11899, 48 h
Summary of the method: (§1)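 Twofold broth dilution in modified Sabouraud dextrose broth. Inoculum about 1 × 10⁵ cells/mL. Agents tested at final concentrations of 0.2 to 50.0, with fluconazole and 5-fluorocytosine as standards.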

Pichia kudriavzevii = test: Antifungal activity against Candida krusei KCCM 11655 after 1 day; conditions: KCCM 11655, 24 h
Summary of the method: (§2)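 MIC found by twofold broth dilution in modified Sabouraud dextrose broth. Approximately 1 × 10⁵ cells/mL inoculated. Final agent concentrations ranged from 0.2 to 50.0, compared against fluconazole and 5-fluorocytosine. Read after 1 day at 37 °C.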

Cryptococcus neoformans = test: Antifungal activity against Cryptococcus neoformans KCCM 50564 after 1 day; conditions: KCCM 50564, 24 h; summary of the method: as §2
Candida albicans = test: Antifungal activity against Candida albicans KCCM 50235 after 1 day; conditions: KCCM 50235, 24 h; summary of the method: as §2
Aspergillus niger = test: Antifungal activity against Aspergillus niger KCTC 1231 after 2 days; conditions: KCTC 1231, 48 h; summary of the method: as §1
Candida tropicalis = test: Antifungal activity against Candida tropicalis KCCM 50662 after 1 day; conditions: KCCM 50662, 24 h; summary of the method: as §2

| Structure (SMILES) | MIC (Aspergillus flavus) [µg/mL] | MIC (Pichia kudriavzevii) [µg/mL] | MIC (Cryptococcus neoformans) [µg/mL] | MIC (Candida albicans) [µg/mL] | MIC (Aspergillus niger) [µg/mL] | MIC (Candida tropicalis) [µg/mL] |
| --- | --- | --- | --- | --- | --- | --- |
| COC(=O)c1c(N)oc2c(C)c(C)c(O)cc12 | 25 (≈ 106 µM) | 25 (≈ 106 µM) | 25 (≈ 106 µM) | 50 (≈ 213 µM) | 6.3 (≈ 26.8 µM) | 50 (≈ 213 µM) |
| COC(=O)c1c(N)oc2cc(C)c(O)cc12 | 25 (≈ 113 µM) | 3.2 (≈ 14.5 µM) | 12.5 (≈ 56.5 µM) | 25 (≈ 113 µM) | 12.5 (≈ 56.5 µM) | 25 (≈ 113 µM) |
| COC(=O)c1c(N)oc2ccc(O)cc12 | 12.5 (≈ 60.3 µM) | 6.3 (≈ 30.4 µM) | 12.5 (≈ 60.3 µM) | 1.6 (≈ 7.72 µM) | 3.2 (≈ 15.4 µM) | 3.2 (≈ 15.4 µM) |
| CCOC(=O)c1c(N)oc2ccc(O)cc12 | 6.3 (≈ 28.5 µM) | 12.5 (≈ 56.5 µM) | 12.5 (≈ 56.5 µM) | 1.6 (≈ 7.23 µM) | 3.2 (≈ 14.5 µM) | 3.2 (≈ 14.5 µM) |
| COC(=O)c1c(N)oc2cc(Cl)c(O)cc12 | 6.3 (≈ 26.1 µM) | 25 (≈ 103 µM) | 12.5 (≈ 51.7 µM) | 25 (≈ 103 µM) | 6.3 (≈ 26.1 µM) | 12.5 (≈ 51.7 µM) |
| CCOC(=O)c1c(N)oc2cc(Cl)c(O)cc12 | 12.5 (≈ 48.9 µM) | 25 (≈ 97.8 µM) | 50 (≈ 196 µM) | 12.5 (≈ 48.9 µM) | 25 (≈ 97.8 µM) | 12.5 (≈ 48.9 µM) |
| CCOC(=O)c1c(N)oc2c(C)cc(O)c(C)c12 | 12.5 (≈ 50.1 µM) | 3.2 (≈ 12.8 µM) | 12.5 (≈ 50.1 µM) | 6.3 (≈ 25.3 µM) | 12.5 (≈ 50.1 µM) | 6.3 (≈ 25.3 µM) |
| Cc1cc2oc(N)c(C#N)c2cc1O | 12.5 (≈ 66.4 µM) | 0.8 (≈ 4.25 µM) | 3.2 (≈ 17 µM) | 50 (≈ 266 µM) | > 50 | > 50 |
| N#Cc1c(N)oc2ccc(O)cc12 | 12.5 (≈ 71.8 µM) | 25 (≈ 144 µM) | 12.5 (≈ 71.8 µM) | 12.5 (≈ 71.8 µM) | 6.3 (≈ 36.2 µM) | 6.3 (≈ 36.2 µM) |
| Cc1c(O)ccc(O)c1C | 12.5 (≈ 90.5 µM) | 25 (≈ 181 µM) | 12.5 (≈ 90.5 µM) | 50 (≈ 362 µM) | 50 (≈ 362 µM) | > 50 |
| COC(=O)c1c(N)oc2c(C)c(C)c(O)c(Sc3ccccc3)c12 | 25 (≈ 72.8 µM) | 6.3 (≈ 18.3 µM) | 1.6 (≈ 4.66 µM) | 25 (≈ 72.8 µM) | 12.5 (≈ 36.4 µM) | 25 (≈ 72.8 µM) |
| COC(=O)c1c(N)oc2c(C)c(C)c(O)c(Sc3ccc(C)cc3)c12 | 25 (≈ 69.9 µM) | 3.2 (≈ 8.95 µM) | 6.3 (≈ 17.6 µM) | 25 (≈ 69.9 µM) | 25 (≈ 69.9 µM) | 25 (≈ 69.9 µM) |
| COC(=O)c1c(N)oc2c(C)c(C)c(O)c(Sc3ccc(C)c(C)c3)c12 | 3.2 (≈ 8.61 µM) | 3.2 (≈ 8.61 µM) | 1.6 (≈ 4.31 µM) | 25 (≈ 67.3 µM) | 12.5 (≈ 33.7 µM) | 25 (≈ 67.3 µM) |
| COC(=O)c1c(N)oc2c(C)c(C)c(O)c(Sc3cccc(F)c3)c12 | 3.2 (≈ 8.85 µM) | 25 (≈ 69.2 µM) | 6.3 (≈ 17.4 µM) | > 50 | 1.6 (≈ 4.43 µM) | 50 (≈ 138 µM) |
| COC(=O)c1c(N)oc2c(C)c(C)c(O)c(Sc3cccc(C)c3)c12 | > 50 | > 50 | 1.6 (≈ 4.48 µM) | > 50 | > 50 | > 50 |
| COC(=O)C(C#N)C1=C(Cl)C(=O)C(C)=C(C)C1=O (stereo not drawn) | 12.5 (≈ 46.7 µM) | 25 (≈ 93.4 µM) | 6.3 (≈ 23.5 µM) | 50 (≈ 187 µM) | 25 (≈ 93.4 µM) | 50 (≈ 187 µM) |
| OC(Cn1cncn1)(Cn1cncn1)c1ccc(F)cc1F [FLUCONAZOLE] | 25 (≈ 81.6 µM) | 12.5 (≈ 40.8 µM) | 6.3 (≈ 20.6 µM) | 50 (≈ 163 µM) | 12.5 (≈ 40.8 µM) | 6.3 (≈ 20.6 µM) |
| Nc1nc(=O)[nH]cc1F [FLUCYTOSINE] | 6.3 (≈ 48.8 µM) | 12.5 (≈ 96.8 µM) | 12.5 (≈ 96.8 µM) | 6.3 (≈ 48.8 µM) | 12.5 (≈ 96.8 µM) | 6.3 (≈ 48.8 µM) |
